CSN deneddyl inh: CSN deneddylation inhibition; Purified CSN, SCF-Nedd8-OG deneddylation, fluorescence polarization; inhibition, % at 12.5 µM; 0.38% of 360,000 active;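 active = pattern-corrected inhibition above about 35%, with an unprinted fluorescence ratio check between 0.5 and 1.5, limit read from the data, passing the limit was not always enough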
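Assay system: purified human Csn5 enzyme expressed in HEK293T cells; measure: % inhibition; also added: SCFSkp2-Nedd8OG substrate at 10 nM final; technique: fluorescence polarization; times: reaction 90 min, room temperature; medium: Tris buffer pH 7.5, NaCl, DTT, Tween-20, trehalose, ovalbumin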
HNF4A DNA FP: change in binding of human HNF4 alpha to DNA; 0.3% of 360,000 active; HNF4a-FITC DNA binding, fluorescence polarization, 1 h; AID 1224865; activity change, % at 10 µM; in the data active = activity change above about 30%, passing the limit was not always enough
Target sequence (P41235 whole entry, looked up): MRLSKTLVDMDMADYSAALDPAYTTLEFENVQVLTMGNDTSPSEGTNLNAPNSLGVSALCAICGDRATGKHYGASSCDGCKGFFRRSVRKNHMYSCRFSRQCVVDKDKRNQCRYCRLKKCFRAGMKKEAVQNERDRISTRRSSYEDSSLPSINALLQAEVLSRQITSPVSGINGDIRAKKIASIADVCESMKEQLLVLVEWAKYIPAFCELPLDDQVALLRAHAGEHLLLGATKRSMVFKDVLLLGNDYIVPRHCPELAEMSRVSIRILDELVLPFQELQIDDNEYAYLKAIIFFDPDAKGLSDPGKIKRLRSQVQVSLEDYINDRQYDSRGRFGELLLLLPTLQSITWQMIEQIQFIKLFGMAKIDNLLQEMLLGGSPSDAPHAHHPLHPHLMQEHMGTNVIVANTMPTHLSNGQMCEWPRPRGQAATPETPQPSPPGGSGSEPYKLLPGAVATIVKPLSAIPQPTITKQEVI
TPT1 inh: blocks Candida albicans tRNA 2'-phosphotransferase. recombinant caTPT1, FP RNA substrate dephosphorylation. inhibition, % at 5 µM. 0.81% of 300,000 active;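 active = inhibition above the mean of all tested compounds plus 3 SD, set per screening campaign, cut at about 24% in these data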
NR1D1 modulator: modulators of human Rev-erb alpha DNA binding; P20393; Rev-erbα–FITC-DNA binding, fluorescence polarization, 90 min; activity, % at 10 µM; 0.79% of 370,000 active; AID 1259318;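 active = activity above about 14%, limit read from the data; passing the limit was not always enough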
CSN deneddyl val: Csn5 (human) deneddylation inhibition, single-concentration validation. Csn5 deneddylation of SCF-Nedd8OG, fluorescence polarization, 90 min. inhibition, % at 16.6 µM. AID 720654. 62% of 540 active. shares compounds with CSN deneddyl inh; in the data active = inhibition above about 50%
MMP-2 counter: blocks human MMP-2 in a CSN deneddylation counter-screen. shares compounds with CSN deneddyl inh. recombinant MMP-2, FRET substrate fluorescence, 60 min. inhibition, % at 16.6 µM. 33% of 540 active;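 active = corrected plate-normalized z-score of 5 or more, or -5 or less, or inhibition of 15% or more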
Thrombin counter: thrombin (bovine) inhibition, counter-screen for CSN hits. shares compounds with CSN deneddyl inh. bovine thrombin cleavage of Ub4-pepOG, fluorescence polarization. inhibition, % at 16.6 µM. 49% of 540 active;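 active = inhibition at or above a set limit, with a fluorescence interference ratio between 0.5 and a set maximum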
Hits are given with their value; - = inactive; . = not tested or not shown; + = active, no number. An excerpt weighted towards active compounds, which were near 1.7% of everything screened.

SMILES | CSN deneddyl inh | HNF4A DNA FP | TPT1 inh | NR1D1 modulator | CSN deneddyl val | MMP-2 counter | Thrombin counter
CCCc1cc(=O)oc2cc(OCC(=O)Nc3ccc(S(N)(=O)=O)cc3)ccc12 | 104.2 | - | - | - | - | 45.9 | 32.0
Cc1nc(SCC#N)c2c3c(sc2n1)CCC3 | - | - | - | - | . | . | .
COc1cc2c(oc(=O)c3cc(C)cc(OC)c32)c2c(C3OC(C)C(O)C(C)(O)C3O)ccc(O)c12 (centres undefined) | 35.4 | - | . | - | 107.3 | - | -
CN(CCOC(=O)CCCc1ccccc1)C1CN(Cc2cn(Cc3ccccc3F)nn2)S(=O)(=O)C1 (centres undefined) | . | . | . | - | . | . | .
O=C(O)[C@H]1O[C@H](O)[C@H](O)[C@@H](O)[C@@H]1O | . | . | . | - | . | . | .
CCCC(=O)Nc1ccc(-c2nc3cc(C)ccc3o2)cc1 | - | - | - | - | . | . | .
Cn1ccc2cc3c(cc21)CCN3C(=O)Nc1cccnc1 | 102.1 | - | - | - | 61.2 | -41.3 | -
CCOC(=O)/C=C(\C)Sc1cc(O)c2ccccc2c1O | 41.5 | - | . | - | 50.9 | 23.9 | -
CC(=O)c1ccc2c3c(cccc13)C(=O)N(c1c(C)nn(C)c1C)C2=O | - | - | - | - | . | . | .
CC[n+]1c(/C=C2\Sc3ccccc3N2C)ccc2cccc(C)c21 | 70.3 | 155.6 | . | . | - | - | -
O=C1NN(c2ccccc2)C(=O)/C1=C/c1ccc(-c2ccc(C(=O)O)cc2)o1 | 35.4 | - | - | - | 59.5 | - | -
O=[N+]([O-])c1cc2oc3c(c2c(C=NCc2ccccc2)c1O)CCCC3 | 73.7 | - | - | - | 81.7 | - | 18.3
COc1ccccc1-c1csc(-n2ncc(C#N)c2N)n1 | 68.0 | - | - | - | - | 71.7 | 16.6
COc1cc(OC)c(-c2c3cc(O)c(=O)cc-3oc3cc(O)c(O)cc23)cc1OC | 80.5 | - | - | - | . | + | -
Nc1cc2c3ccccc3ccc2c2ccccc12 | 45.6 | - | . | - | 82.2 | - | -
C=CCNc1nc(NCCNC(C)=O)c2sc(-c3ccccc3)cc2n1 | - | - | . | - | . | . | .
CCOc1cc(/C=N/NC(=O)c2ccc(-c3csc(Nc4ccc(C)cc4)n3)cc2)ccc1OCC(=O)O | 49.2 | - | . | - | - | 30.2 | -
NCc1cc2c3c(c1)CCCN3CCC2 | 63.2 | - | - | - | 87.5 | - | -
COC(=O)CS(=O)(=O)c1nnc([C@H](Cc2ccccc2)NC(=O)OC(C)(C)C)o1 | - | - | - | - | . | . | .
C[C@H]1[C@@H](N)CC[C@@]23CCCN2C(=O)CCC[C@@H]13 | . | . | . | - | . | . | .
CCC(=O)Nc1ccc2c(c1)C(=O)N(C)[C@@H]1CC[C@@H](CC(=O)NCc3ccc(OC)cc3)O[C@H]1CO2 | . | . | . | - | . | . | .
CCO/C=C1/C(=O)N(c2ccc(OC)cc2)C(=O)c2ccccc21 | - | - | - | - | . | . | .
COc1ccc(N/C(=C\C(=O)c2ccccc2)c2ccccc2)cc1OC | . | . | . | - | . | . | .
O=C(O)c1ccc(-n2cccc2/C=N\NC(=O)c2cc3cc(Br)ccc3o2)cc1 | 42.8 | - | - | - | - | 20.7 | 22.0
O=C(Nc1ccc2oc(-c3ccccc3F)nc2c1)c1ccc([N+](=O)[O-])o1 | 39.9 | - | . | - | 102.6 | 16.0 | -
SMILES | CSN deneddyl inh | HNF4A DNA FP | TPT1 inh | NR1D1 modulator | CSN deneddyl val | MMP-2 counter | Thrombin counter
O=C(COC(=O)c1ccc(Sc2ncn[nH]2)c([N+](=O)[O-])c1)Nc1cccc(Cl)c1F | . | . | . | - | . | . | .
O=C(O)COc1ccc(/C=N/NC(=O)c2ccc(-c3csc(Nc4ccc(Cl)cc4)n3)cc2)cc1 | 93.4 | - | . | - | 97.8 | 16.2 | -
C=CCOC(=O)c1cc(-c2ccc(/C=C3\C(=O)NC(=O)C(C#N)=C3C)o2)ccc1Cl | 42.9 | - | . | - | 17.9 | 24.3 | -
O=C(C(=O)N1CCC(CNS(=O)(=O)c2ccc(F)c(F)c2)CC1)c1cc2ccccc2o1 | . | . | . | - | . | . | .
O=S(=O)(Nc1c(S(=O)(=O)c2ccccc2)c2nc3ccccc3nc2n1C1CCCCC1)c1ccccc1 | 58.2 | - | - | - | - | - | -
CCCCn1c(NC(=O)c2ccccc2)c(C#N)c2nc3ccccc3nc21 | 69.1 | 85.4 | . | - | - | - | -
N=C(N)c1ccc(/C=C/c2ccc(C(=N)N)cc2O)cc1 | 45.7 | - | - | - | - | - | 31.9
O=C(O)c1cccc(N2C(=O)/C(=C/c3ccc(SCc4ccc(Cl)cc4)o3)SC2=S)c1 | 45.7 | - | . | - | . | - | 48.9
Cc1ccc(-c2cc(C(=O)N/N=C/c3ccc([N+](=O)[O-])o3)c3ccccc3n2)o1 | 39.5 | - | . | - | 106.6 | - | -
COc1ccc(-c2csc(NC(=O)CSc3nc(C)nc4sc(C(=O)O)c(C)c34)n2)cc1 | 51.1 | - | - | - | - | - | -
Cc1ccccc1Cn1cc(COC(=O)N(C)Cc2ccccc2)nn1 | . | . | . | - | . | . | .
O=C(CSc1nnc(-c2ccco2)c(-c2ccco2)n1)c1ccccc1 | 37.2 | - | - | - | 97.7 | - | -
CCOC(=O)CCSc1nc(C(C)(C)C)cc(C(F)(F)F)c1C#N | - | - | - | - | . | . | .
CC(C)Cn1c(N)c(C(=O)NCC2CCCO2)c2nc3ccccc3nc21 (centres undefined) | 43.4 | - | - | - | 103.1 | - | -
COc1ccc(N=C2NC(=O)/C(=C/C=C/c3ccccc3)S2)cc1 | - | - | - | - | . | . | .
CC(C)(C)NC(=O)C(c1ccc(C(F)(F)F)cc1)n1c(=O)c(-c2cc3ccccc3[nH]2)nc2ccccc21 (centres undefined) | - | - | . | - | . | . | .
N#Cc1c(NC(=O)c2ccc(Br)o2)n(-c2ccccc2)c2nc3ccccc3nc12 | 39.4 | 87.8 | - | - | 93.9 | - | -
O=C1C(=C(I)I)c2ccccc2-c2ccccc21 | 51.8 | - | . | - | 62.6 | - | -
COc1cc2c(c(OC)c1)C(=O)O[C@H](C)C[C@@H]1O[C@H]1CCCCC(=O)C2 | . | . | . | - | . | . | .
Cc1ccc(/C=N/c2sc3c(c2C#N)CCC3)s1 | - | - | - | - | . | . | .
CN1C(=S)N(c2cccnc2)C(=O)/C1=C\c1ccc(N(C)C)cc1 | 46.8 | 75.9 | . | - | 67.8 | - | 21.9
O=S(=O)(NCc1ccccc1)c1ccc(Cl)cc1 | - | - | - | - | . | . | .
CCc1nnc(NS(=O)(=O)c2ccc(NC(=O)c3ccc(Cl)cc3)cc2)s1 | - | - | - | - | . | . | .
CC(=O)OC[C@]12CC[C@H]3[C@@](C)(CC[C@H]4C(C)(C)CCC[C@]34C)[C@@H]1CC(C1=CC(=O)OC1O)O2 (some centres undefined) | 35.3 | - | . | - | - | - | -
CCn1c2ccccc2c2cc(NC(=O)COC(=O)c3cc(F)ccc3C)ccc21 | . | . | . | - | . | . | .
COc1cc(OC)cc(C(C)c2ccc(-c3ccccc3)cc2)c1 (centres undefined) | . | . | . | - | . | . | .
C/C(=N\NC(=O)c1cc(-c2cccc([N+](=O)[O-])c2)n[nH]1)c1ccccc1O | 40.2 | - | - | - | . | - | -

Screening data deposited in PubChem BioAssay by several laboratories.
